Experimental data from ChEMBL document CHEMBL1177669, “Synthesis and biological study of 3-(phenylsulfonyl)thieno[2,3-e][1,2,3]triazolo[1,5-a]pyrimidines as potent and selective serotonin 5-HT6 receptor antagonists” (Bioorg Med Chem, 2010).
pIC50, pKi: −log10 of the molar value.

Experiments:
[1] = biological target: T1, 5-hydroxytryptamine receptor 6 (Homo sapiens, UniProt P50406); assay: Antagonist activity at human recombinant 5HT6 receptor expressed in HEK293 cells assessed as inhibition of serotonin-induced cAMP production; type: functional, cell-based
In short: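 HEK293 cells stably expressing recombinant human 5-HT6R, stimulated with serotonin. cAMP from adenylyl cyclase measured by LANCE. Compounds screened at 5 and 10 μM. IC50 determined for compounds giving more than 50% inhibition of cAMP synthesis at 5 μM.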

[2] = biological target: T1, 5-hydroxytryptamine receptor 6; assay: Binding affinity to human recombinant 5HT6 receptor expressed in HEK293 cells by radioligand displacement assay; type: cell-based
In short: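 Competitive radioligand binding at the 5-HT6 receptor, run by MDS Pharma Services as part of a serotonin receptor panel. IC50 and Ki values derived.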

[3] = biological target: T2, 5-hydroxytryptamine receptor 1A (Homo sapiens) (UniProt P08908); assay: Binding affinity to 5HT1A receptor at 1 uM by radioligand displacement assay
T2 sequence (whole entry): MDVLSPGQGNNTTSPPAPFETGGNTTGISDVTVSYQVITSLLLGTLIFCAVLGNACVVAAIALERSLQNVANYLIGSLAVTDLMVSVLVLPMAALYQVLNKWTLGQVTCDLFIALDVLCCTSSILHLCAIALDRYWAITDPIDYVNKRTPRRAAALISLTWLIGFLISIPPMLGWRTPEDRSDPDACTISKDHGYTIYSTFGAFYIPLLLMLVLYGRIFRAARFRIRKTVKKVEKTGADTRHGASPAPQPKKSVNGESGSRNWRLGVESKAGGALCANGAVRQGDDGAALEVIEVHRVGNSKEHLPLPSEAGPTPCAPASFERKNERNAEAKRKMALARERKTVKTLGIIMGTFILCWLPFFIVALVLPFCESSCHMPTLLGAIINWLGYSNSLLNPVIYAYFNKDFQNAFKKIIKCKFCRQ
In short: (§1)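 Competitive radioligand binding run by MDS Pharma Services on a serotonin receptor panel. Test compound at 1 µM. Read-out is % displacement of radioligand from each receptor complex.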

[4] = biological target: 5-hydroxytryptamine receptor 1B (Homo sapiens) (UniProt P28222); assay: Binding affinity to 5HT1B receptor at 1 uM by radioligand displacement assay; in short: as §1
[5] = biological target: 5-hydroxytryptamine receptor 2A (Homo sapiens) (UniProt P28223); assay: Binding affinity to 5HT2A receptor at 1 uM by radioligand displacement assay; in short: as §1
[6] = biological target: 5-hydroxytryptamine receptor 2B (Homo sapiens) (UniProt P41595); assay: Binding affinity to 5HT2B receptor at 1 uM by radioligand displacement assay; in short: as §1
[7] = biological target: T3, 5-hydroxytryptamine receptor 2C (Homo sapiens) (UniProt P28335); assay: Binding affinity to 5HT2C receptor at 1 uM by radioligand displacement assay; in short: as §1
T3 sequence (whole entry): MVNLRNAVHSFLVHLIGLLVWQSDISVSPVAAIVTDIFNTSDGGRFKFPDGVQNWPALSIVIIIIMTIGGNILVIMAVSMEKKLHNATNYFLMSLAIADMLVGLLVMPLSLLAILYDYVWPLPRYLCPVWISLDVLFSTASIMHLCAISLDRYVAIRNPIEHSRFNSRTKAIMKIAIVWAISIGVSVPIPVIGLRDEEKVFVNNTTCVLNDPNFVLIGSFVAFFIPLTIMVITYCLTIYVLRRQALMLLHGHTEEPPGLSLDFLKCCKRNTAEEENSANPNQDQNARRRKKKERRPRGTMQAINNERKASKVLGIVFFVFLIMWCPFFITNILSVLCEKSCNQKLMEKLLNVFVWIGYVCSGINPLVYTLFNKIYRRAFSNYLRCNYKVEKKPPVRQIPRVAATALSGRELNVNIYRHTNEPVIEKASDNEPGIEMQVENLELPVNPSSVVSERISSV

[8] = biological target: T4, 5-hydroxytryptamine receptor 3A (Homo sapiens) (UniProt P46098); assay: Binding affinity to 5HT3 receptor at 1 uM by radioligand displacement assay; in short: as §1
T4 sequence (whole entry): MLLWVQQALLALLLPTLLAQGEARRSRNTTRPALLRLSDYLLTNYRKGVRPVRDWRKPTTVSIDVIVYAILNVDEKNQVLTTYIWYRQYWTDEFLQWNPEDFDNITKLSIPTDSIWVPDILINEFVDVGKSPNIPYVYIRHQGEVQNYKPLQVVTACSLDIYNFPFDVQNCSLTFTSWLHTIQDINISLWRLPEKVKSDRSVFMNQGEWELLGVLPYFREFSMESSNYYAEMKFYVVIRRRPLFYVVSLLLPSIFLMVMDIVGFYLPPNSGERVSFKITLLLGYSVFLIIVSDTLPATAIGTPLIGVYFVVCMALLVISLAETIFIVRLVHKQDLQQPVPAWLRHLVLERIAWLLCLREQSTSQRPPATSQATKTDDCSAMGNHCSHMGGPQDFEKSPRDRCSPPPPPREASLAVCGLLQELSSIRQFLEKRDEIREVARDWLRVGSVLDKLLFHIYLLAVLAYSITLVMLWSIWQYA

[9] = biological target: 5-hydroxytryptamine receptor 4 (Homo sapiens) (UniProt Q13639); assay: Binding affinity to 5HT4 receptor at 1 uM by radioligand displacement assay; in short: as §1
[10] = biological target: 5-hydroxytryptamine receptor 7 (Homo sapiens) (UniProt P34969); assay: Binding affinity to 5HT7 receptor at 1 uM by radioligand displacement assay; in short: as §1
[11] = biological target: T5, hERG (KCNH2) (Homo sapiens, UniProt Q12809); assay: Inhibition of human ERG at 15 uM by patch clamp assay
In short: (§2)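 hERG potassium channel inhibition measured by patch clamp, performed by MDS Pharma Services. Read-out is % inhibition at a single test concentration.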

[12] = biological target: T1, 5-hydroxytryptamine receptor 6; assay: Binding affinity to human recombinant 5HT6 receptor expressed in HEK293 cells at 1 uM by radioligand displacement assay; type: cell-based; in short: as §1
[13] = biological target: T5, hERG (KCNH2); assay: Inhibition of human ERG at 30 uM by patch clamp assay; in short: as §2

T1 sequence (P50406 whole entry): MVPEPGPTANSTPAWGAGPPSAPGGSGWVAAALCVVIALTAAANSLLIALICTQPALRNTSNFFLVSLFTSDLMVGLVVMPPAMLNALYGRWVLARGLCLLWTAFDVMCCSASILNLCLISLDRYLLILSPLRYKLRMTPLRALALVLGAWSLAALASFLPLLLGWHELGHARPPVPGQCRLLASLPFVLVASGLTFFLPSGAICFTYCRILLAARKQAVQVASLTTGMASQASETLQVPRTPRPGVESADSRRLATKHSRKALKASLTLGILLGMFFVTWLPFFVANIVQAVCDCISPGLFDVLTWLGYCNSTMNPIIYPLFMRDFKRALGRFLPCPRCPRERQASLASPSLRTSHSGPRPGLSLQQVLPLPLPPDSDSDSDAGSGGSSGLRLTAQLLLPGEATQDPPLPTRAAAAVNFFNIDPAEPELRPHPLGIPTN
Sequence of 5-hydroxytryptamine receptor 2B (Homo sapiens) (P41595 whole entry): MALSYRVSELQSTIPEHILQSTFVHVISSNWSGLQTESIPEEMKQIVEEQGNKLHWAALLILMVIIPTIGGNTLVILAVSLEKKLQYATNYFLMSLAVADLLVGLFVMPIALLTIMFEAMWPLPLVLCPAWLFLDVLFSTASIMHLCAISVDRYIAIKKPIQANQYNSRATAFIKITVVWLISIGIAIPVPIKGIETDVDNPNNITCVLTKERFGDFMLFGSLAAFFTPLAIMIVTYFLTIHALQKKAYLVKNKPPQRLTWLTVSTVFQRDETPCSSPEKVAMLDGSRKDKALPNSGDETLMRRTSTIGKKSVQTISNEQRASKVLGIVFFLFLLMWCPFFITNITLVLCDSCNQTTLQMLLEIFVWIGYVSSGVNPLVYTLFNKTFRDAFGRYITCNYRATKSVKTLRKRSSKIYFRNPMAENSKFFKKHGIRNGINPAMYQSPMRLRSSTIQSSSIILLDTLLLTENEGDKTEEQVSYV
Sequence of 5-hydroxytryptamine receptor 4 (Homo sapiens) (Q13639 whole entry): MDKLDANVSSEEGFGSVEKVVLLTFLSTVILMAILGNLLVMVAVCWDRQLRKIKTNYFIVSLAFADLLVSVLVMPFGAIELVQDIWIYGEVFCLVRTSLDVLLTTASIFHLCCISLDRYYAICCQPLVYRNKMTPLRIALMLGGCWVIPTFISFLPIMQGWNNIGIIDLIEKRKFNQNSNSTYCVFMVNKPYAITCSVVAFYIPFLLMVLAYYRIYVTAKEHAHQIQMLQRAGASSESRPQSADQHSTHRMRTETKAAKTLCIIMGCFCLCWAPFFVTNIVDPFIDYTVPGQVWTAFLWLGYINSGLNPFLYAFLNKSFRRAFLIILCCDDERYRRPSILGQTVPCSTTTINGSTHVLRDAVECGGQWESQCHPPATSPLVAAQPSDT
Sequence of 5-hydroxytryptamine receptor 7 (Homo sapiens) (P34969 whole entry): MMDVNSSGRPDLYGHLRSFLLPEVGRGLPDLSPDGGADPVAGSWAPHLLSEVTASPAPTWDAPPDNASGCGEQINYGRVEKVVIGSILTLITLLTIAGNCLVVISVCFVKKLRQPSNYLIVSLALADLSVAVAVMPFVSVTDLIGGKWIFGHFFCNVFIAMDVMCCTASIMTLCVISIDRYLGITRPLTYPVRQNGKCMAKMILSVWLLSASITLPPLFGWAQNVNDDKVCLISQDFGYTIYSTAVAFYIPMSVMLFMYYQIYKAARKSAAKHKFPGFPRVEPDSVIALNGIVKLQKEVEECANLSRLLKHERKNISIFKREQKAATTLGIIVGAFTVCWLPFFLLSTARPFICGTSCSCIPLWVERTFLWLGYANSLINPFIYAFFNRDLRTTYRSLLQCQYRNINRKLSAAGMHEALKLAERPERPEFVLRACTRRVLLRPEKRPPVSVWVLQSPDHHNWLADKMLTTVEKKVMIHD
Sequence of 5-hydroxytryptamine receptor 1B (Homo sapiens) (P28222 whole entry): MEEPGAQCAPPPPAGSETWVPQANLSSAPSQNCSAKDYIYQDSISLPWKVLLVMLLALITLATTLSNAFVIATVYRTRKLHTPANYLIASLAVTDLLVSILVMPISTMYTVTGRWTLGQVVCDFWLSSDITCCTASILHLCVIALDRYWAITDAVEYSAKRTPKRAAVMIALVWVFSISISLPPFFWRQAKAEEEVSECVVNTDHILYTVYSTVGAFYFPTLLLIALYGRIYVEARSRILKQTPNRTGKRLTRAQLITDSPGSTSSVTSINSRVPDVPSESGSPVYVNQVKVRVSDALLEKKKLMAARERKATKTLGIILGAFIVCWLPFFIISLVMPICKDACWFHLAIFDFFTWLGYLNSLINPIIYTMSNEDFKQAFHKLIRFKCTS
Sequence of 5-hydroxytryptamine receptor 2A (Homo sapiens) (P28223 whole entry): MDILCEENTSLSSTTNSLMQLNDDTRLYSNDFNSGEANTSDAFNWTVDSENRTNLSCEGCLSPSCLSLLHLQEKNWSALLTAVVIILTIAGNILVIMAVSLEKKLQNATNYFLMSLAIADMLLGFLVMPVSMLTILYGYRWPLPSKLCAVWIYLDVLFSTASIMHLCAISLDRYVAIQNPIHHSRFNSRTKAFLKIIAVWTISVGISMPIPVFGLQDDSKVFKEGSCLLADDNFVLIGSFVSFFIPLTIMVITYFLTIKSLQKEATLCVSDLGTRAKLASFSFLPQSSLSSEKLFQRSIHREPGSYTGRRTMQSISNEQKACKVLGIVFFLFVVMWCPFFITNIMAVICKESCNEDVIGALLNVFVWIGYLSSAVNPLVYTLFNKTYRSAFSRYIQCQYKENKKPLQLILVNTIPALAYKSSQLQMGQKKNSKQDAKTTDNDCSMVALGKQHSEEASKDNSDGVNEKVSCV
T5 sequence (Q12809 whole entry): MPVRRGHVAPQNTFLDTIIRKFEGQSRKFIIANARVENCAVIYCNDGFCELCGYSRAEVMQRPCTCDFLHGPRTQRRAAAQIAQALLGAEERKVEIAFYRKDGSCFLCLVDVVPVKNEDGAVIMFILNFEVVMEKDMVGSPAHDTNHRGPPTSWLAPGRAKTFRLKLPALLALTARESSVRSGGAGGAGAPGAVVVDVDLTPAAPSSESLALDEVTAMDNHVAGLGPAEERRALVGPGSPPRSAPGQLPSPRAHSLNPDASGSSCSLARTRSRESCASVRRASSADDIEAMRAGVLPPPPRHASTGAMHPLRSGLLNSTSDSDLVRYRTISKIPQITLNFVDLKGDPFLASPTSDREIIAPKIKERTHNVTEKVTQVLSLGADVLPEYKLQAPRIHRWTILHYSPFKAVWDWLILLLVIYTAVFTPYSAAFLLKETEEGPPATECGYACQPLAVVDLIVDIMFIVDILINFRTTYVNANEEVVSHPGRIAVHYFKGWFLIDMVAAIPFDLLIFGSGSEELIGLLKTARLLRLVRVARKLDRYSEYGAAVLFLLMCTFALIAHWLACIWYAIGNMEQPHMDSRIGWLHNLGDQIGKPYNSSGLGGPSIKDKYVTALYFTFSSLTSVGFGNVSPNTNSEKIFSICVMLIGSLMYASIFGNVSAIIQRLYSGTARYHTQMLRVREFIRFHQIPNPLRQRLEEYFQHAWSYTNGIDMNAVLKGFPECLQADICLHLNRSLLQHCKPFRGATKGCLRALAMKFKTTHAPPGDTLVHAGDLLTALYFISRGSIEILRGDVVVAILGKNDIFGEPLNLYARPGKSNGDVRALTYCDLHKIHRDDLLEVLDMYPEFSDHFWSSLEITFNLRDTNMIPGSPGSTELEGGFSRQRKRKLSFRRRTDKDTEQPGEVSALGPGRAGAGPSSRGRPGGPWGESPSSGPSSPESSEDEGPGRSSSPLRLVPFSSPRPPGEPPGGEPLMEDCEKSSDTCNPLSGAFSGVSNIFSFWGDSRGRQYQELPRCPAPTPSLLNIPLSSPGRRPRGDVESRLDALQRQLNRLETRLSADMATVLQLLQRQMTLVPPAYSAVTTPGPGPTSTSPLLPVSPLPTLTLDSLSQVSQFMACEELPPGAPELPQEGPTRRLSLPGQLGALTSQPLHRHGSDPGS

Structure (SMILES) | pIC50 [1] | pIC50 [2] | pKi [2] | Activity [3] | Activity [4] | Activity [5] | Activity [6] | Activity [7] | Activity [8] | Activity [9] | Activity [10] | inhibition at 15 µM [11] | Activity [12] | inhibition at 30 µM [13]
CN(Cc1ccccc1)c1nc2c(S(=O)(=O)c3ccccc3)nnn2c2ccsc12 | 6.77 | 8.30 | 8.64 | 2% | 1% | 15% | 12% | 2% | -7% | 33% | -2% | 20% | 103% | 
CN(Cc1ccccc1)c1nc2c(S(=O)(=O)c3cccc(Cl)c3)nnn2c2ccsc12 | 6.04 | 8.12 | 8.46 | 9% | 3% | 50% | 46% | 15% | -3% | 41% | 6% |  | 106% | 20%
